Experimental data collected from several papers.
Each line is one published result; the experiments were not run side by side.

| SMILES | species | sample | route | dose | setting | half-life |
| --- | --- | --- | --- | --- | --- | --- |
| O=C(NCCN1CCCC1)c1cc(-c2ccc(CN3CCOCC3)cc2)nc2ccc(F)cc12 | male beagle dog | blood | intravenous | 1 mg/kg | – | 13 h |
| Cc1nnc2sc(C(=O)NCc3ccc(-c4cccnc4F)cc3)c(N)c2c1C | dog | plasma | intravenous | – | – | 1 h |
| CC[C@@H]1CN(C(=O)NCC(F)(F)F)C[C@@H]1c1cnc2cnc3[nH]ccc3n12 | beagle dog | plasma | oral | 1 mg/kg | single dose | 11.6 h |
| C=CC(=O)Nc1cc(Nc2nccc(Nc3cc(Cl)c(F)cc3C(C)(C)O)n2)c(OC)cc1N1CC[C@@H](N(C)C)C1 | beagle dog | plasma | intravenous | 1 mg/kg | – | 13.9 h |
| COc1cc2c3c(n(CCCN4CCOCC4)c(=O)c2cc1OC)-c1cc2c(cc1C3=O)OCO2 | female beagle dog | plasma | intravenous | 100 mg/m² | infusion | 14 h |
| Cc1cnc(N2CC3(CCOCC3)C2)c(C(=O)Nc2ccc(C(=O)N3CCc4cc(C(=O)Nc5c(C)cccc5F)sc4-c4ccccc43)cc2)c1 | dog | plasma | intravenous | 0.1 mg/kg | single dose | 2.4 h |
| Oc1c(-n2ccnn2)cnn1-c1cc(N2CCOCC2)ncn1 | female dog | plasma | intravenous | 3 mg/kg | – | 2.7 h |
| CCn1c(=O)c(-c2cc(NC(=O)Nc3ccccc3)c(F)cc2Br)cc2cnc(NC)cc21 | beagle dog | plasma | oral | 5 mg/kg | single dose | 6.96 h |
